Experimental data taken from ChEMBL document CHEMBL1134357, “Heterobifunctional ligands: practical chemoenzymatic synthesis of a cell adhesive glycopeptide that interacts with both selectins and integrins” (J Med Chem, 2001).

Assays:
[1] = Dissociation constant of compound against selectin L was determined
How it was run: (§1)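 SPR (IAsys): recombinant soluble human E-, P- or L-selectin is coupled to a BS3-activated aminosilane cuvette and the surface blocked with BSA. Binding is run in 10 mM PBS, 1 mM CaCl2, pH 7.2, at 25 °C. Ligand solution (0.01 mL into 0.2 mL total) is monitored for 20 min, and kinetic and equilibrium constants are derived from the binding curves.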

[2] = biological target: T1, P-selectin (Homo sapiens) (UniProt P16109); experiment: Binding affinity of compound against selectin P was determined; how it was run: as §1
T1 sequence (whole entry): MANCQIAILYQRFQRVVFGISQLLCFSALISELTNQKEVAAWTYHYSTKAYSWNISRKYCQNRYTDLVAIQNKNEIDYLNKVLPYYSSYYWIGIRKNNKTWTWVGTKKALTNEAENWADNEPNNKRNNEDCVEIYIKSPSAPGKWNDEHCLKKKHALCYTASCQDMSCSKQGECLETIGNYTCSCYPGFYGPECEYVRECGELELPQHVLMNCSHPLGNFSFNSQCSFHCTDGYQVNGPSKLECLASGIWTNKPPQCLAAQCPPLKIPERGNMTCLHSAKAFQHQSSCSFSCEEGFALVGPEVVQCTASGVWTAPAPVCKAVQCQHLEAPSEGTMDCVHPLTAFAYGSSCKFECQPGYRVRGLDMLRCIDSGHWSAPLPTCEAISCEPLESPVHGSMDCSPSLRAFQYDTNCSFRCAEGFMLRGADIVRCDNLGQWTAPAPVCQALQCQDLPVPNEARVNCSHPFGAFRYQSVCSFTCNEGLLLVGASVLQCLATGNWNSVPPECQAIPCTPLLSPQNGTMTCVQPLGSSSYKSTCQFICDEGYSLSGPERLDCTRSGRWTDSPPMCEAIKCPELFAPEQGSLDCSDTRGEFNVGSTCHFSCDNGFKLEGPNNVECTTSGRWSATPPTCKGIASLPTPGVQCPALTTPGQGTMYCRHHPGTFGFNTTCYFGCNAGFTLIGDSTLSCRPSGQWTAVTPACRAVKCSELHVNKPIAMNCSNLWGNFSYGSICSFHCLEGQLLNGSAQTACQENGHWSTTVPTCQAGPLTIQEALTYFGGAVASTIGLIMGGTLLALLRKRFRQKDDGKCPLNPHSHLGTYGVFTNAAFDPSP

[3] = Dissociation constant of compound against selectin P was determined; how it was run: as §1
[4] = Dissociation constant of compound against selectin E was determined; how it was run: as §1
[5] = biological target: T2, L-selectin (Homo sapiens) (UniProt P14151); experiment: Binding affinity of compound against selectin L was determined; how it was run: as §1
T2 sequence (whole entry): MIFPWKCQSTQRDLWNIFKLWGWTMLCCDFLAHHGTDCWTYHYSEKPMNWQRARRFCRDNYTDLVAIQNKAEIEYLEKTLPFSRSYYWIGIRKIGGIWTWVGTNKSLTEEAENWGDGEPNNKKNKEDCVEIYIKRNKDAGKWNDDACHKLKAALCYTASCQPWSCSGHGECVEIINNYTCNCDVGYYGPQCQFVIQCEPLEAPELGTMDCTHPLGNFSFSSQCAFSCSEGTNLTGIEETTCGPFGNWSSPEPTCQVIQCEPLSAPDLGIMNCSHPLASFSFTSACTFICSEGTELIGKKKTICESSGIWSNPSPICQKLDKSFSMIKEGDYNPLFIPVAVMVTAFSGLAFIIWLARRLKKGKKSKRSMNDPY

[6] = biological target: T3, E-selectin (Homo sapiens) (UniProt P16581); experiment: Binding affinity of compound against selectin E was determined; how it was run: as §1
T3 sequence (whole entry): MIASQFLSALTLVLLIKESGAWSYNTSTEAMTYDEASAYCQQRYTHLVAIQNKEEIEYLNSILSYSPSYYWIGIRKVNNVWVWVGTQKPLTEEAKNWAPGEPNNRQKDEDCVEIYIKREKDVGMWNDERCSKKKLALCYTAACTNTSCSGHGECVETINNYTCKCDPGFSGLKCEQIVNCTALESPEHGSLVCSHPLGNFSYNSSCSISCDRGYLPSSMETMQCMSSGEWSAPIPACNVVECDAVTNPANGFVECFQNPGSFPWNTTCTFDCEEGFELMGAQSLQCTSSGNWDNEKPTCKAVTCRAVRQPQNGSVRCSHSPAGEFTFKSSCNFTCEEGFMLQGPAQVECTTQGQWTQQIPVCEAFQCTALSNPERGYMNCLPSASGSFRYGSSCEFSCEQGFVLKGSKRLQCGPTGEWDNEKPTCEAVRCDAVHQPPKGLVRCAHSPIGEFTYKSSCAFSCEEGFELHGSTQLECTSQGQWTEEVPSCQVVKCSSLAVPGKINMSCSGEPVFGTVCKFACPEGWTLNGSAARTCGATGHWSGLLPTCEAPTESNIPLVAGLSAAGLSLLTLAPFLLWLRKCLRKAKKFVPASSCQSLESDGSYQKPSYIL

[7] = Association constant of compound against selectin L was determined; how it was run: as §1
[8] = Association constant of compound against selectin E was determined; how it was run: as §1
[9] = Association constant of compound against selectin P was determined; how it was run: as §1

| K diss [1] | Ka [2] | K diss [3] | K diss [4] | Ka [5] | Ka [6] | K ass [7] | K ass [8] | K ass [9] | Compound |
| --- | --- | --- | --- | --- | --- | --- | --- | --- | --- |
| 0.00077 s⁻¹ | 97000 M⁻¹ | 0.00092 s⁻¹ | 0.00066 s⁻¹ | 5400 M⁻¹ | 6100 M⁻¹ |  |  |  | N=C(N)NCCC[C@H](N)C(=O)NCC(=O)N[C@@H](CC(=O)O)C(=O)N[C@@H](CO)C(=O)O |
| 0.36 s⁻¹ | 880000 M⁻¹ | 0.00026 s⁻¹ | 0.0017 s⁻¹ | 870 M⁻¹ | 12000 M⁻¹ | 312.7 M⁻¹ s⁻¹ | 21.1 M⁻¹ s⁻¹ | 229.6 M⁻¹ s⁻¹ | CC(=O)N[C@H]1[C@H]([C@H](O)[C@H](O)CO)O[C@@](O[C@H]2[C@@H](O)[C@@H](CO)O[C@@H](O[C@@H]([C@H](O[C@@H]3O[C@@H](C)[C@@H](O)[C@@H](O)[C@@H]3O)[C@H](C=O)NC(C)=O)[C@H](O)CO)[C@@H]2O)(C(=O)O)C[C@@H]1O [SIALYL LEWIS X] |
|  |  |  |  |  |  | 4.1 M⁻¹ s⁻¹ | 4 M⁻¹ s⁻¹ | 89.1 M⁻¹ s⁻¹ | NC(N)=NCCC[C@H](N)C(=O)NCC(=O)N[C@@H](CC(=O)O)C(=O)N[C@@H](CO)C(=O)O |
